Data taken from ChEMBL document CHEMBL1144933, “Novel bioactive and stable neurotensin peptide analogues capable of delivering radiopharmaceuticals and molecular beacons to tumors” (J Med Chem, 2003).
Where a SMILES comes first, the peptide text is derived from it. [ ]: non-standard residue; d: D form. The star is where a group is joined. Gly(1-amidinopiperidin-4-yl) = N=C(N)N1CCC([C@H](N)C(=O)O)CC1; DTPA = O=C(O)CN(CCN(CC(=O)O)CC(=O)O)CCN(CC(=O)O)CC(=O)*; Gly(piperidin-4-yl) = N[C@H](C(=O)O)C1CCNCC1; Tle = CC(C)(C)[C@H](N)C(=O)O

Tests used:
Mus musculus [1] = experiment: Biodistribution of [111In]DTPA-NT in HT-29 tumor implanted SCID mice spleen at 4 h postinjection; format: ADME, organism-based; details: in vivo
Summary of the method: (§1)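 Male SCID mice bore HT29 xenografts from 1 × 10^6 cells given s.c. in both rear flanks. Tumours reached about 0.3 g by day 14. Under Metofane anaesthesia, mice received 20 μL (10 μCi) of 111In-DTPA-NT analogue (1400 Ci/mmol) via the jugular vein. Groups of n = 3 were killed by cervical dislocation at 1 and 4 h. Blood and tissues were gamma-counted and reported as %ID/g ± SE.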

Mus musculus [2] = experiment: Biodistribution of [111In]DTPA-NT in HT-29 tumor implanted SCID mice kidneys at 4 h postinjection; format: ADME, organism-based, Kidney; details: in vivo; summary of the method: as §1
Mus musculus [3] = experiment: Biodistribution of [111In]-DTPA-NT in HT-29 tumor implanted SCID mice pancreas at 4 hr postinjection LSA administration; format: ADME, organism-based; details: in vivo
Summary of the method: (§2)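 Receptor-blocking (low specific activity) arm in male SCID mice with s.c. HT29 flank xenografts of about 0.3 g. Two animals received the same activity (10 μCi, jugular vein) diluted with cold NT to 0.5 Ci/mmol. Tissues were collected after cervical dislocation, radioassayed, and expressed as %ID/g.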

Mus musculus [4] = experiment: Biodistribution of [111In]-DTPA-NT in HT-29 tumor implanted SCID mice spleen at 1 hr postinjection; format: ADME, organism-based; details: in vivo; summary of the method: as §1
Mus musculus [5] = experiment: Biodistribution of [111In]DTPA-NT in HT-29 tumor implanted SCID mice tumor at 1 h postinjection; format: ADME, organism-based; details: in vivo; summary of the method: as §1
[6] = target: Neurotensin receptor type 1 (Homo sapiens, UniProt P30989); experiment: Binding affinity towards neurotensin receptor in membranes prepared from HT-29 cell line, relative to [111In]-labeled neurotensin peptide
Neurotensin receptor type 1, sequence (P30989 whole entry): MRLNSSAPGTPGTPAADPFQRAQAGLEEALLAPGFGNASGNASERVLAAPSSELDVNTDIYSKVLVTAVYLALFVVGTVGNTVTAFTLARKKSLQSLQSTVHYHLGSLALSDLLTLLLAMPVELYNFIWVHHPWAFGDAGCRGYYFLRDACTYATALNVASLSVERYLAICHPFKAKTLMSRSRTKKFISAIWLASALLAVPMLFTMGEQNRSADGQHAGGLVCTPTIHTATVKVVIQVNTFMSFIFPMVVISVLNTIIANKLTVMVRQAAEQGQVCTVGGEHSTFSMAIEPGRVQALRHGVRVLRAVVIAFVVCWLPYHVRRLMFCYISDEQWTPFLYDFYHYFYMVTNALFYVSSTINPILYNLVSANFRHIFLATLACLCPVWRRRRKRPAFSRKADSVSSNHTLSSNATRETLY

Mus musculus [7] = experiment: Biodistribution of [111In]DTPA-NT in HT-29 tumor implanted SCID mice tumor at 4 h postinjection LSA administration; format: ADME, organism-based; details: in vivo; summary of the method: as §2
Mus musculus [8] = experiment: Biodistribution of [111In]DTPA-NT in HT-29 tumor implanted SCID mice blood at 1 h postinjection; format: ADME, organism-based; details: in vivo; summary of the method: as §1
Mus musculus [9] = experiment: Biodistribution of [111In]-DTPA-NT in HT-29 tumor implanted SCID mice tumor at 4 hr postinjection; format: ADME, organism-based; details: in vivo; summary of the method: as §1
Mus musculus [10] = experiment: Biodistribution of [111In]DTPA-NT in HT-29 tumor implanted SCID mice muscle at 4 h postinjection; format: ADME, organism-based, Muscle tissue; details: in vivo; summary of the method: as §1
Mus musculus [11] = experiment: Biodistribution of [111In]-DTPA-NT in HT-29 tumor implanted SCID mice pancreas at 4 h postinjection; format: ADME, organism-based; details: in vivo; summary of the method: as §1
Mus musculus [12] = experiment: Biodistribution of [111In]DTPA-NT in HT-29 tumor implanted SCID mice kidneys at 1 h postinjection; format: ADME, organism-based, Kidney; details: in vivo; summary of the method: as §1
Mus musculus [13] = experiment: Biodistribution of [111In]DTPA-NT in HT-29 tumor implanted SCID mice pancreas at 1 h postinjection; format: ADME, organism-based; details: in vivo; summary of the method: as §1
Mus musculus [14] = experiment: Biodistribution of [111In]-DTPA-NT in HT-29 tumor implanted SCID mice blood at 4 hr postinjection LSA administration; format: ADME, organism-based; details: in vivo; summary of the method: as §2
Mus musculus [15] = experiment: Biodistribution of [111In]DTPA-NT in HT-29 tumor implanted SCID mice liver at 1 h postinjection; format: ADME, organism-based; details: in vivo; summary of the method: as §1
Mus musculus [16] = experiment: Biodistribution of [111In]DTPA-NT in HT-29 tumor implanted SCID mice liver at 4 h postinjection; format: ADME, organism-based; details: in vivo; summary of the method: as §1
Mus musculus [17] = experiment: Biodistribution of [111In]-DTPA-NT in HT-29 tumor implanted SCID mice liver at 4 hr postinjection LSA administration; format: ADME, organism-based; details: in vivo; summary of the method: as §2
Mus musculus [18] = experiment: Biodistribution of [111In]-DTPA-NT in HT-29 tumor implanted SCID mice spleen at 4 hr postinjection LSA administration; format: ADME, organism-based; details: in vivo; summary of the method: as §2
Mus musculus [19] = experiment: Biodistribution of [111In]DTPA-NT in HT-29 tumor implanted SCID mice blood at 4 h postinjection; format: ADME, organism-based; details: in vivo; summary of the method: as §1
Mus musculus [20] = experiment: Biodistribution of [111In]-DTPA-NT in HT-29 tumor implanted SCID mice kidneys at 4 hr postinjection LSA administration; format: ADME, organism-based, Kidney; details: in vivo; summary of the method: as §2
Mus musculus [21] = experiment: Biodistribution of [111In]-DTPA-NT in HT-29 tumor implanted SCID mice muscle at 4 hr postinjection LSA administration; format: ADME, organism-based, Muscle tissue; details: in vivo; summary of the method: as §2
Mus musculus [22] = experiment: Biodistribution of [111In]DTPA-NT in HT-29 tumor implanted SCID mice muscle at 1 h postinjection; format: ADME, organism-based, Muscle tissue; details: in vivo; summary of the method: as §1

`CC(C)C[C@H](NC(=O)[C@@H](NC(=O)[C@H](Cc1ccc(O)cc1)NC(=O)[C@@H]1CCCN1C(=O)[C@H](CCCN=C(N)N)NC(=O)[C@@H](NC(=O)[C@@H]1CCCN1C(=O)[C@@H](NC(=O)CN(CCN(CCN(CC(=O)O)CC(=O)O)CC(=O)O)CC(=O)O)C1CCNCC1)C1CCN(C(=N)N)CC1)C(C)(C)C)C(=O)O` ({DTPA}-[Gly(piperidin-4-yl)]P[Gly(1-amidinopiperidin-4-yl)]RPY[Tle]L-OH) showed an ID/g tissue (Mus musculus [1]) of 0.085%, an ID/g tissue (Mus musculus [2]) of 4.841% and an ID/g tissue (Mus musculus [3]) of 0.051%. For the same compound, the ID/g tissue (Mus musculus [4]) was 0.18%, the ID/g tissue (Mus musculus [5]) was 2.831% and the IC50 [6] was 300 pM. It also gave an ID/g tissue (Mus musculus [7]) of 0.263%, an ID/g tissue (Mus musculus [8]) of 0.416% and an ID/g tissue (Mus musculus [9]) of 2.177%. It also gave an ID/g tissue (Mus musculus [10]) of 0.021%, an ID/g tissue (Mus musculus [11]) of 0.03% and an ID/g tissue (Mus musculus [12]) of 6.141%. The ID/g tissue (Mus musculus [13]) was 0.152%, the ID/g tissue (Mus musculus [14]) was 0.027% and the ID/g tissue (Mus musculus [15]) was 0.203%. The ID/g tissue (Mus musculus [16]) was 0.133%, the ID/g tissue (Mus musculus [17]) was 0.168% and the ID/g tissue (Mus musculus [18]) was 0.088%. For the same compound, the ID/g tissue (Mus musculus [19]) was 0.03%, the ID/g tissue (Mus musculus [20]) was 5.725% and the ID/g tissue (Mus musculus [21]) was 0.03%. For the same compound, the ID/g tissue (Mus musculus [22]) was 0.092%.
